From ChEMBL document CHEMBL3596149, “Thermodynamics and kinetic studies in the binding interaction of cyclic naphthalene diimide derivatives with double stranded DNAs” (Bioorg Med Chem, 2015)
Activity calls are given as the source filed them. No cut-off for these calls is given here.

Key:
Calf thymus DNA [1] = test: Binding affinity to calf thymus DNA assessed as association constant by stopped flow kinetics assay; type: nucleic-acid assay; details: Bos taurus
Method in brief: (§1)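 Ligand was mixed with DNA in a stopped-flow instrument, in 10 mM MES pH 6.25 with 0.1 M NaCl and 1 mM EDTA. Ligand to DNA base-pair ratio was 1:10. Absorbance was followed at the ligand maximum (383 nm). Traces were fitted to a single exponential, and apparent rate constants were plotted against DNA concentration.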

[2] = Binding affinity to poly[d(A-T)]2 DNA (unknown origin) assessed as dissociation constant by stopped flow kinetics assay
Method in brief: (§2)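 Dissociation was SDS-driven and measured by stopped-flow. Equal volumes of 1% SDS and ligand–DNA complex (ligand:bp 1:10) were mixed rapidly. Buffer was 10 mM MES pH 6.25 with 100 mM NaCl and 1 mM EDTA. Absorbance was recorded over time, and k_d was obtained by nonlinear fitting of the trace.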

[3] = Binding affinity to poly[d(G-C)]2 DNA (unknown origin) assessed as association constant by stopped flow kinetics assay; method in brief: as §1
Calf thymus DNA [4] = test: Binding affinity to calf thymus DNA assessed as dissociation constant by stopped flow kinetics assay; type: nucleic-acid assay, Bos taurus; method in brief: as §2
Calf thymus DNA [5] = test: Binding affinity to calf thymus DNA assessed as change in enthalpy by thermodynamics analysis; type: nucleic-acid assay; details: Bos taurus
Method in brief: (§3)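 Binding constants for CT-DNA were obtained by UV-vis titration at 20–27.5°C in 10 mM MES pH 6.25 with 0.1 M NaCl and 1 mM EDTA. ΔH and ΔS were taken from a van't Hoff plot of lnK vs 1/T. ΔG at 25°C came from the Gibbs equation.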

Calf thymus DNA [6] = test: Binding affinity to calf thymus DNA assessed as change in entropy by thermodynamics analysis; type: nucleic-acid assay; details: Bos taurus; method in brief: as §3
Nucleic Acid = test: Induction of DNA intercalation of pUC19 DNA assessed as compound level causing DNA re-supercoiling in presence of topoisomerase-1 incubated for 1 hr at 37 degC by electrophoresis method; type: nucleic-acid assay; details: Escherichia coli
Method in brief: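 pUC19 (0.25 µg) was preincubated with 5 U topoisomerase I for 5 min at 37°C. Reaction buffer was 35 mM Tris-HCl pH 8.0, 72 mM KCl, 5 mM MgCl2, 5 mM DTT, 5 mM spermidine and 0.1% BSA. Ligand (2.0–50 µM) was then added for 1 h at 37°C. After SDS/proteinase K treatment, extraction and ethanol precipitation, DNA was run on 1% agarose in TAE (18 V, 3.5 h) and GelStar-stained.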

Calf thymus DNA [7] = test: Binding affinity to calf thymus DNA assessed as increase in positive and negative CD bands at 5 to 50 uM at 25 degC by CD spectroscopy; type: nucleic-acid assay; details: Bos taurus
Method in brief: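 Ligand at 5–50 µM was added to 100 µM/bp CT-DNA in 10 mM MES pH 6.25 with 100 mM NaCl and 1 mM EDTA, at 25°C. CD spectra were recorded, including the induced CD region at 320–400 nm.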

[8] = Binding affinity to poly[d(A-T)]2 DNA (unknown origin) assessed as hypochromicity by UV-vis titration method
Method in brief: (§4)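 Titration was the same as the UV-vis binding titration: 6.7 µM ligand, 10 mM MES pH 6.25, 100 mM NaCl, 1 mM EDTA, 25°C. Hypochromicity was calculated as H% = (A383 free − A383 bound)/A383 free × 100.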

Calf thymus DNA [9] = test: Binding affinity to calf thymus DNA assessed as delta(logK)/delta(log[Na+]) ratio at 0.05 to 0.125 M NaCl by UV-vis titration method; type: nucleic-acid assay; details: Bos taurus
Method in brief: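 Binding constants for CT-DNA were measured by UV-vis Scatchard titration in 10 mM MES pH 6.25 with 1 mM EDTA at varied NaCl. The ratio is the slope of log K plotted against −log[Na+].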

Calf thymus DNA [10] = test: Binding affinity to calf thymus DNA assessed as change in free energy at 25 degC by thermodynamics analysis; type: nucleic-acid assay; details: Bos taurus; method in brief: as §3
[11] = Binding affinity to poly[d(G-C)]2 DNA (unknown origin) assessed as dissociation constant by stopped flow kinetics assay; method in brief: as §2
[12] = Binding affinity to poly[d(G-C)]2 DNA (unknown origin) assessed as hypochromicity by UV-vis titration method; method in brief: as §4
Calf thymus DNA [13] = test: Binding affinity to calf thymus DNA assessed as hypochromicity by UV-vis titration method; type: nucleic-acid assay; details: Bos taurus; method in brief: as §4
[14] = Binding affinity to poly[d(A-T)]2 DNA (unknown origin) assessed as association constant by stopped flow kinetics assay; method in brief: as §1
[15] = Selectivity index, ratio of binding constant K for poly[d(A-T)]2 DNA (unknown origin) to binding constant K for poly[d(G-C)]2 DNA (unknown origin)
Method in brief: (§5)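 The ratio uses binding constants from UV-vis Scatchard/McGhee–von Hippel titrations. Conditions were 6.7 µM ligand, 25°C, 10 mM MES pH 6.25, 100 mM NaCl, 1 mM EDTA.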

[16] = Selectivity index, ratio of binding constant K for calf thymus DNA to binding constant K for poly[d(G-C)]2 DNA (unknown origin); method in brief: as §5

Row | K (Calf thymus DNA [1]) | Kd [2] | K [3] | deltaH (Calf thymus DNA [5]) | deltaS (Calf thymus DNA [6]) | Activity (Nucleic Acid) | Activity (Calf thymus DNA [7]) | Activity [8] | Ratio (Calf thymus DNA [9]) | deltaG (Calf thymus DNA [10]) | Kd [11] | Activity [12] | Activity (Calf thymus DNA [13]) | K [14] | Selectivity Index [15] | Selectivity Index [16] | Structure (SMILES) | Kd (Calf thymus DNA [4])
1 | 120000 M⁻¹ s⁻¹ | 4.2 s⁻¹ | 26000 M⁻¹ s⁻¹ | 9.2 kcal/mol | 0.054 kcal/mol | 10 µM | Active | 49% | 0.74 | -7 kcal/mol | 1 s⁻¹ | 61% | 60% | 32000 M⁻¹ s⁻¹ |  |  | CN1CCCNC(=O)c2ccc(cc2)C(=O)NCCCN(C)CCCN2C(=O)c3ccc4c5c(ccc(c35)C2=O)C(=O)N(CCC1)C4=O | 1.1 s⁻¹
2 | 120000 M⁻¹ s⁻¹ | 2.6 s⁻¹ | 84000 M⁻¹ s⁻¹ | -6.7 kcal/mol | 0.003 kcal/mol |  |  | 60% | 0.83 | -7.6 kcal/mol | 0.3 s⁻¹ | 61% | 62% | 260000 M⁻¹ s⁻¹ |  |  | CN(C)CCCN1C(=O)c2ccc3c4c(ccc(c24)C1=O)C(=O)N(CCCN(C)C)C3=O | 1.1 s⁻¹
3 | 60000 M⁻¹ s⁻¹ | 0.15 s⁻¹ | 34000 M⁻¹ s⁻¹ | 7.8 kcal/mol | 0.053 kcal/mol | 2 µM |  | 47% | 0.72 | -8 kcal/mol | 0.003 s⁻¹ | 61% | 60% | 120000 M⁻¹ s⁻¹ | 9 | 9 | O=C1NCCCN2CCN(CCCN3C(=O)c4ccc5c6c(ccc(c46)C3=O)C(=O)N(CCCN3CCN(CCCNC(=O)c4ccc1cc4)CC3)C5=O)CC2 | 0.1 s⁻¹
